Compound activity (PubChem BioAssay)
In the library only some 3.3% were active in any assay of this set; here they are far more common.
PRMT1 FP inh: inhibitors of human PRMT1 | 370,000 compounds, 1.3% hits | Q99873 | recombinant PRMT1, activity-based probe fluorescence polarization | inhibition, % at 2.79 µM;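 active = inhibition above about 21% made by adding two undisclosed values, limit read from the data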
Target sequence (Q99873 whole entry, looked up): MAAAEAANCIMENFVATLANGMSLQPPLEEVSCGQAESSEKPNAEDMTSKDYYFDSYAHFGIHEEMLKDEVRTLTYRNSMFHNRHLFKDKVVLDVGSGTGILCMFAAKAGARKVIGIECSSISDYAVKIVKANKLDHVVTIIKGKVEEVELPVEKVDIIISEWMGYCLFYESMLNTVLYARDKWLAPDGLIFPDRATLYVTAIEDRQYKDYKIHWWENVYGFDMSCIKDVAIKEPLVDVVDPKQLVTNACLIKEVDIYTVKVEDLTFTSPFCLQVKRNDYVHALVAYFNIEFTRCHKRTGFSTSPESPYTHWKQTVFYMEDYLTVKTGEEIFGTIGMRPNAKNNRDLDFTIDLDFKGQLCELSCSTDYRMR
mABHD4 FP: inhibits mouse alpha/beta hydrolase domain 4; purified mABHD4, FP-Rh probe fluorescence polarization; inhibition, % at 8.92 µM; 370,000 compounds, 0.54% hits; AID 720543;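 active = inhibition exceeding the mean over every tested compound plus 3 SD, cut at about 30% in these data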
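Assay system: mABHD4 protein; medium: HEPES pH 7.0, NaCl, Pluronic buffer; dosing: 8.92 µM, single dose; schedule: 45 min + 60 min at 25 °C; signal: FP readout, ex 525 nm / em 598 nm; read-out: normalized percent inhibition of probe labeling; repeats: single replicate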
SIAE primary: inhibitors of human sialic acid acetylesterase SIAE | Q9HAT2 | SIAE FP-Rh probe binding, fluorescence polarization | inhibition, % at 9.66 µM | 370,000 compounds, 0.69% hits | AID 1053197;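 active = inhibition above a cutoff: mean of compounds within the control limits plus 3 SD of those, cut at about 17% in these data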
HTRA1 inh: inhibitors of human serine peptidase HTRA1; recombinant HTRA1, FP-rhodamine activity-based probe, fluorescence polarization; inhibition, % at 5.96 µM; 340,000 compounds, 0.5% hits; AID 504803; in the data active = inhibition above about 36%
rCAG binder: molecules binding r(CAG) RNA repeats; 370,000 compounds, 1.3% hits; r(CAG) RNA repeat, TO-PRO-1 dye displacement fluorescence; inhibition, % at 3 µM;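 active = inhibition above the plate cutoff, the mean of all test compounds on that plate plus 3 SD, cut at about 35% in these data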;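 also: higher means more dye released from RNA so lower well fluorescence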
Each line names hits and unclear results; the compound was inactive in the other large screens.

CCOc1ccccc1-n1c(=S)sc2c(=O)n(-c3ccccc3)c(=S)[nH]c21	PRMT1 FP inh 78, SIAE primary 19
Cn1cc(CC(=O)Nc2ccc(Oc3cccnc3)cc2)c2ccccc21	none (no result: HTRA1 inh)
CC(=O)c1cccc(S(=O)(=O)NC2CC2)c1	PRMT1 FP inh 23.0
C[C@@H]1O[C@@H](Oc2c(-c3cc(O)c(O)c(O)c3)oc3cc(O)cc(O)c3c2=O)[C@H](O)[C@H](O)[C@H]1O	PRMT1 FP inh 37
O=C1CNC(=O)/C(=C/c2ccco2)N1	PRMT1 FP inh 23
C=CCN(C)C(C#Cc1ccccc1)Cc1ccccc1 (stereo unspecified)	none (no result: HTRA1 inh, rCAG binder)
O=C(CNC(=O)c1ccccc1)NCCc1ccc(O)c(O)c1	PRMT1 FP inh 25
CN(CC(=O)Nc1ccc(F)cc1)C(=O)COC(=O)c1ccc(=O)n(Cc2ccccc2)n1	PRMT1 FP inh 136
CC(C)CNC(=O)OCc1cn(Cc2ccc(C(F)(F)F)cc2)nn1	none (no result: HTRA1 inh)
CCOc1cc(C2Nc3cccc4cccc(c34)N2)ccc1O	HTRA1 inh 37 (no result: PRMT1 FP inh, mABHD4 FP, SIAE primary, rCAG binder)
COc1ccc(CNC(=O)c2ccc3c(c2)N(C)C(=O)CS3=O)cc1 (stereo unspecified)	PRMT1 FP inh 22
O=C(COC(=O)c1ccccc1C(=O)N1CCN(c2ccccc2)CC1)Nc1ccccc1	PRMT1 FP inh 22
CCOC(=O)C1CCN(C2CC(=O)N(c3cccc(Cl)c3)C2=O)CC1 (stereo unspecified)	PRMT1 FP inh 21.5
Cc1cc2oc(=O)sc2cc1NS(=O)(=O)c1cccc2cccnc12	PRMT1 FP inh 53.6
COC(=O)C1(C(=O)OC)c2ccccc2N(S(=O)(=O)c2ccc(C)cc2)C1CC(C)=O (stereo unspecified)	none (no result: HTRA1 inh)
COC(=O)c1ccc(CN2C(=O)[C@]3(OCCC=C[C@H]3C)c3ccccc32)cc1	none (no result: HTRA1 inh)
COC(=O)c1cc(NS(=O)(=O)c2ccc(N3CCCCC3)c([N+](=O)[O-])c2)cc(C(=O)OC)c1	rCAG binder 69.1
COc1ccc(S(=O)(=O)N2CCCc3nc(-c4ccccc4)ccc32)cc1	none (no result: HTRA1 inh)
Cc1sc2ccc3sccc3c2[n+]1C	PRMT1 FP inh 77
Cc1nc2cc(C(=O)O)ccc2s1	PRMT1 FP inh 21
COc1ccc(Cn2ccc3ccc(-c4ccc5ccn(Cc6ccc(OC)cc6)c5c4)cc32)cc1	none (no result: HTRA1 inh)
CCOC(=O)C1=C[C@@H](C(C)(C)C)N(S(=O)(=O)c2ccc(C)cc2)[C@H]1c1ccc(C)cc1	none (no result: HTRA1 inh)
Cn1c(CNc2ccc(Cl)cc2)nc2ccccc21	none
Cc1cc(C)cc(OCC(=O)OCC(=O)c2cc(C)n(C3CC3)c2C)c1	none
Cc1cc(C(=O)COC(=O)C2=COCCO2)c(C)n1-c1ccc2c(c1)OCO2	SIAE primary 17
CC(C)CC1=C/C(=C/c2ccc(-c3ccccc3)o2)C(=O)O1	rCAG binder 44
Cc1cccc(C)c1NC(=O)CSc1nnc(-c2ccco2)c(-c2ccco2)n1	HTRA1 inh 50.1 (no result: PRMT1 FP inh, mABHD4 FP, SIAE primary, rCAG binder)
COC(=O)C1=C(C)NC(=O)/C1=C\N(C)C	PRMT1 FP inh 24.6
COc1cccc(C(=O)Nc2nnc(S(=O)(=O)N(C)Cc3ccccc3)s2)c1	none
O=C(/C=C/c1ccc2ccccc2n1)c1cc(Br)ccc1O	none
Cc1ccc(Cc2c(-c3cccc(Cl)c3)nc3ccc(Br)cn23)cc1	rCAG binder 44 (no result: HTRA1 inh)
CCCN1CCCCC(NC(=O)c2ccccc2OC)C1=O (stereo unspecified)	none (no result: HTRA1 inh)
Nc1ccn([C@@H]2O[C@H](C(=O)N[C@H](Cc3ccccc3)C(=O)N3CCN(CCO)CC3)[C@@H](O)[C@H]2O)c(=O)n1	none (no result: HTRA1 inh)
CCOC(=O)C1=C(C)NC(=S)NC1c1ccc(-c2cccc(Cl)c2C)o1 (stereo unspecified)	PRMT1 FP inh 22
S=c1[nH]nc(-c2ccco2)n1/N=C/c1cccs1	none
CCOC(=O)C1=C[C@@H](CC)N(S(=O)(=O)c2ccc(C)cc2)[C@H]1c1ccccc1	none (no result: HTRA1 inh)
Nc1ccn([C@@H]2O[C@H](C(=O)N3CCCN(Cc4ccccc4F)CC3)[C@@H](O)[C@H]2O)c(=O)n1	none (no result: HTRA1 inh)
CCCCCCCC[n+]1cccc(C(=O)N(CC)CC)c1	none
Cc1c(CCC(=O)O)c(=O)oc2cc3occ(-c4ccc(Cl)cc4)c3cc12	rCAG binder 59
COC(=O)C1=C(C)NC(C)=C(C(=O)OC)C1c1cc2cc(C)ccc2[nH]c1=O	none
Cc1cccc(N2C(=O)c3cccc4c(N)ccc(c34)C2=O)c1	PRMT1 FP inh 162
CCCCn1c(NC(=O)c2ccco2)c(S(=O)(=O)c2ccc(C)cc2)c2nc3ccccc3nc21	rCAG binder 59
COc1cccc(C(C[N+](=O)[O-])c2c(C)[nH]n(-c3ccccc3)c2=O)c1 (stereo unspecified)	none
CN1Cc2nnn(Cc3ccccc3)c2-c2cc(F)ccc2S1(=O)=O	none (no result: HTRA1 inh)
COC(=O)c1ccc(NC(=O)CSC2=NCCN2)cc1	PRMT1 FP inh 63
CCN(CC)C(=O)[C@H]1C[C@H](CC(=O)NC/C=C(\C)CCC=C(C)C)C(=O)N2CCc3c([nH]c4cc(-c5ccco5)ccc34)[C@]12C	none
CCOc1ccc(OCCn2nnc3ccccc3c2=O)cc1	none
C[N+](C)(C)c1ccc(/C=N/Nc2nc(Cl)c(C#N)c(Cl)c2Cl)cc1	none
S=c1nc(-c2csc3c2CCCC3)[nH][nH]1	PRMT1 FP inh 22
COc1ccccc1-n1c(SCC(=O)O)nc2c(sc(=S)n2-c2ccccc2C)c1=O	none
COc1ccc(CCN2C(=O)CC(Cc3ccc(C)cc3)C2=O)cc1OC (stereo unspecified)	none
COC(=O)c1c(-c2ccccc2)csc1N1C(=O)Nc2ccccc2N1O	none
Oc1ccc(N=C/C=C/c2cccc(Br)c2)cc1-c1nc2ccccc2s1	HTRA1 inh 43.8 (no result: PRMT1 FP inh, mABHD4 FP, SIAE primary, rCAG binder)
Cc1ccc(S(=O)(=O)N(C)C)cc1NC(=O)CN1C(=O)NC2(CCCc3ccccc32)C1=O (stereo unspecified)	none
COc1ccc(S(=O)(=O)Nc2ccc(S(=O)(=O)Nc3ccc(F)cc3)cc2)cc1C	rCAG binder 47
Nn1c(SCC(=O)Nc2nc3ccccc3s2)nncc1=O	none
CCCC[C@@]1(C2CCCC2)Cc2cc(OCC(=O)O)c(Cl)c(Cl)c2C1=O	rCAG binder 46.8
COC(=O)C1=C(C)N(C)C(=NCC2CC2)NC1c1cccc(Cl)c1 (stereo unspecified)	none (no result: HTRA1 inh)
Cc1ccc(C)c(NC(=O)c2cc(-c3cc(C)ccc3O)n[nH]2)c1	none
CCN(C(=O)COC(=O)c1cc(-c2ccc(C)o2)nc2ccccc12)C1CCS(=O)(=O)C1 (stereo unspecified)	PRMT1 FP inh 23
COc1ccc(/C=C/c2c(-c3ccc(OC)cc3)sc3cc(OC)c(OC)cc23)cc1	none
COC(=O)[C@]12CCCCC=C1N(Cc1ccccc1)C(=O)[C@H](CC(=O)NCC1CCCCC1)C2	none (no result: HTRA1 inh)
CCCc1cc2c(=O)c(-c3nc4ccccc4s3)c(COCC(=O)O)oc2cc1O	rCAG binder 55.0
O=C(O)C1CC(c2ccccc2)=Nc2ccccc2S1 (stereo unspecified)	none
CCOC(=O)CC1C(=O)NCCN1Cc1cccc(C(F)(F)F)c1 (stereo unspecified)	PRMT1 FP inh 24
CC(C)(N[C@@H](Cc1ccccc1)C(=O)NCCCc1ccccc1)C(=O)NCc1ccccc1	none (no result: HTRA1 inh, rCAG binder)
